# Experimental data from PMC4607046 (Journal of the American Chemical Society, 2015).
# Assays:
# [1] = test system: PBP2a (pbp2a antisense, MRSA COL); experiment: Antisense sensitization, pbp2a antisense in MRSA COL; assay type: cell-based, S. aureus; conditions: xylose induction
# [2] = test system: PBP1 (pbpA antisense, MRSA COL); experiment: Antisense sensitization, pbpA antisense in MRSA COL; assay type: cell-based, S. aureus; conditions: xylose induction
# [3] = test system: Gram-negative bacteria of our panel; experiment: Antibacterial activity, E. coli and ESKAPE panel; assay type: cell-based; conditions: Gram-negative bacteria of the E. coli/ESKAPE panel
# S. aureus ATCC 29213 = experiment: MIC, in vitro antibacterial activity; assay type: cell-based, Staphylococcus aureus
# E. faecium = experiment: MIC, ESKAPE panel; assay type: cell-based, Enterococcus faecium
# HepG2 cells = experiment: XTT cell proliferation assay; assay type: cell-based; conditions: Homo sapiens, HepG2, read-out: IC50, XTT cell proliferation assay
# S. aureus VRS1 = experiment: MIC, in vitro antibacterial activity; assay type: cell-based; conditions: Staphylococcus aureus, MRSA
# Water solubility = assay type: physicochemical
# Method in brief: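 Test compound tested as its sodium salt, dissolved in water.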
# [4] = test system: S. aureus ATCC 29213 cell-wall biosynthesis; experiment: Macromolecular synthesis assay, cell wall; assay type: cell-based, Staphylococcus aureus; conditions: 2 at 0.5 MIC
# Method in brief: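 Logarithmic-phase S. aureus ATCC 29213 was treated with test compound at 1/2 MIC. Peptidoglycan synthesis was followed as D-[2,3-3H]-alanine incorporation into cell wall, with fosfomycin (16 μg/mL) as control. Maximum inhibition was taken at 120 min.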
# [5] = test system: S. aureus ATCC 29213 RNA synthesis; experiment: Macromolecular synthesis assay, RNA; assay type: cell-based, Staphylococcus aureus; conditions: 0.5 MIC
# Method in brief: (§1)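 Logarithmic-phase S. aureus ATCC 29213 was exposed to test compound at 1/2 MIC, and incorporation of radiolabeled precursors was monitored: [methyl-3H]-thymidine (DNA), [5,6-3H]-uridine (RNA) and L-[4,5-3H]-leucine (protein). Controls were ciprofloxacin 0.5 μg/mL (DNA), rifampicin 8 ng/mL (RNA) and tetracycline 31 ng/mL (protein). Maximum inhibition was taken at 80 min for DNA and at 120 min for RNA and protein.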
# [6] = Metabolic stability in rat S9; assay type: in vitro ADME; conditions: liver S9
# PBP2a = PBP2a (Staphylococcus aureus, UniProt P07944); experiment: Bocillin FL competition assay, purified recombinant PBP2a; assay type: binding, S. aureus
# Method in brief: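 Recombinant purified PBP2a (1 μM) was labeled with fluorescent Bocillin FL (20 μM) in the presence of increasing amounts of test compound (μg/mL). Competition was read as loss of fluorescence labeling of the active site, and an apparent IC50 was derived.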
# S. aureus NRS100 = experiment: MIC, in vitro antibacterial activity; assay type: cell-based; conditions: Staphylococcus aureus, MRSA|NRS100
# [7] = test system: E. coli S30 extract translation; assay type: biochemical; conditions: β-galactosidase assay system
# [8] = Hemolysis of red blood cells; assay type: cell-based
# S. aureus VRS2 = experiment: MIC, in vitro antibacterial activity; assay type: cell-based; conditions: Staphylococcus aureus, MRSA
# [9] = test system: S. aureus ATCC 29213 DNA synthesis; experiment: Macromolecular synthesis assay, DNA; assay type: cell-based, Staphylococcus aureus; conditions: 0.5 MIC
# Method in brief: as §1
# [10] = test system: S. epidermidis ATCC 35547; experiment: MIC, in vitro antibacterial activity; assay type: cell-based; conditions: Staphylococcus epidermidis, ATCC35547
# S. aureus NRS128 = experiment: MIC, in vitro antibacterial activity; assay type: cell-based; conditions: Staphylococcus aureus, MSSA|NRS128
# S. aureus NRS123 = experiment: MIC, in vitro antibacterial activity; assay type: cell-based; conditions: Staphylococcus aureus, MRSA|NRS123
# [11] = Glutathione adduct formation; assay type: in vitro ADME
# S. aureus NRS119 = experiment: MIC, in vitro antibacterial activity; assay type: cell-based; conditions: Staphylococcus aureus, MRSA|NRS119
# S. aureus NRS70 = experiment: MIC, in vitro antibacterial activity; assay type: cell-based; conditions: Staphylococcus aureus, MRSA|NRS70
# PBP2a allosteric site = PBP2a allosteric site (Staphylococcus aureus, UniProt P07944); experiment: Intrinsic fluorescence quenching of oxacillin-acylated PBP2a; assay type: binding, S. aureus
# Method in brief: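 PBP2a intrinsic fluorescence was excited at 280 nm and emission spectra were scanned while test compound was titrated to the final concentrations shown. Kd came from nonlinear regression of the change in maximum fluorescence intensity, averaged over three experiments.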
# [12] = Stability in mouse plasma; assay type: in vitro ADME
# [13] = Metabolic stability in human S9; assay type: in vitro ADME; conditions: liver S9
# [14] = Pharmacokinetics after single iv or po dose; assay type: in vivo, mice
# [15] = test system: S. aureus ATCC 29213 protein synthesis; experiment: Macromolecular synthesis assay, protein; assay type: cell-based, Staphylococcus aureus; conditions: 0.5 MIC
# Method in brief: as §1
# S. aureus NRS120 = experiment: MIC, in vitro antibacterial activity; assay type: cell-based; conditions: Staphylococcus aureus, MRSA|NRS120
# T7 transcription = experiment: In vitro transcription assay, T7 transcription kit; assay type: biochemical
# [16] = experiment with meropenem control
# [17] = Staphylococcus aureus, ATCC29213|MSSA
# Chain of PBP2a (P07944 whole entry): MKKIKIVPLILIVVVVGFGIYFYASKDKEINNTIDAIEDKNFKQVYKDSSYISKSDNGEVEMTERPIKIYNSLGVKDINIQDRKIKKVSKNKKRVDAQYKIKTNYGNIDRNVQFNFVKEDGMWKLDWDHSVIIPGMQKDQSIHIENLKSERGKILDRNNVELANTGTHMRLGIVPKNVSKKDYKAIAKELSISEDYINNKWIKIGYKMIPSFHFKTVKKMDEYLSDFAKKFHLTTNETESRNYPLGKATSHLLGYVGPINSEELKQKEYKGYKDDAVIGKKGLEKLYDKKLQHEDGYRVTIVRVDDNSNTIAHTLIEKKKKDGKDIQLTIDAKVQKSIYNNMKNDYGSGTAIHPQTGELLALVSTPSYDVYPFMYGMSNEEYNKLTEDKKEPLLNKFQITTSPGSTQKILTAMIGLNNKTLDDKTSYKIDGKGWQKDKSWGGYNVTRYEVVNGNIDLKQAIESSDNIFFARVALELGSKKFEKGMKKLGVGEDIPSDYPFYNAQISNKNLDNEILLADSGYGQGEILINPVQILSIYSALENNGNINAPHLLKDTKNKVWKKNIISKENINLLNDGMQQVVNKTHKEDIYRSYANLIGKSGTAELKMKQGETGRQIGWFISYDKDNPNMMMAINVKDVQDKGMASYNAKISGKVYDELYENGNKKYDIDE
# Chain of PBP2a allosteric site (P07944 whole entry): as above
compound,measurement,setting,value
CCO/N=C(\C(=O)N[C@@H]1C(=O)N2C(C(=O)[O-])=C(Sc3nc(-c4cc[n+](C)cc4)cs3)CS[C@H]12)c1nsc(N)n1 [ceftaroline],sensitization on attenuation of PBP2a expression,[1],sensitized the strain
same,sensitization on attenuation of PBP1 expression,[2],sensitized the strain
N#Cc1ccc(/C=C/c2nc3ccccc3c(=O)n2-c2cccc(C(=O)O)c2)cc1 [compound 1],activity against Gram-negative bacteria,[3],did not have activity
same,MIC,"S. aureus ATCC 29213; S. aureus ATCC 29213, quality control MSSA strain",2 µg/mL
same,MIC,E. faecium,16 µg/mL
"N#Cc1ccc(/C=C/c2nc3ccccc3c(=O)n2-c2cccc(C(=O)O)c2)cc1 [compound 2, (E)-3-(3-carboxyphenyl)-2-(4-cyanostyryl)quinazolin-4(3H)-one]",IC50,HepG2 cells,63 ± 1 µg/mL
same,MIC,S. aureus VRS1,16 µg/mL
same,solubility,Water solubility,8000 µg/mL
same,"inhibition of cell-wall biosynthesis (D-[2,3-3H]-alanine incorporation)","[4]; experiment with fosfomycin control, fosfomycin 16 μg/mL, 120 min",51 ± 12%
same,"inhibition of cell-wall biosynthesis (D-[2,3-3H]-alanine incorporation)",[4]; [16],61 ± 4%
same,"effect on transcription (RNA synthesis, [5,6-3H]-uridine incorporation)",[5],did not significantly affect
same,remaining at 1 h,[6],100%
same,IC50,PBP2a,356 µM
same,MIC,S. aureus NRS100,16 µg/mL
same,inhibition of in vitro translation,[7],did not show inhibition
same,alkylating agent,Alkylating agent test,not an alkylating agent
same,hemolysis at 50 μg/mL,[8],< 1%
same,MIC,S. aureus VRS2,2 µg/mL
same,"effect on replication (DNA synthesis, [methyl-3H]-thymidine incorporation)",[9],did not significantly affect
same,MIC,[10],1 µg/mL
same,MIC,S. aureus NRS128,4 µg/mL
same,MIC,S. aureus NRS123,2 µg/mL
same,glutathione adduct formation,[11],did not form glutathione adducts
same,MIC,S. aureus NRS119,8 µg/mL
same,MIC,S. aureus NRS70,2 µg/mL
same,Kd,PBP2a allosteric site,17.5 µM
same,half-life in mouse plasma,[12],141 h
same,sensitization on attenuation of PBP2a expression,[1],sensitized the strain
same,remaining at 1 h,[13],100%
same,MIC,S. aureus ATCC 29213; [17],2 µg/mL
same,maximum concentration,"[14]; mice, single 10 mg/kg oral (po) dose",1.29 µg/mL
same,time plasma levels sustained above MIC,"[14]; mouse, in vivo, iv, 10 mg/kg",2 h
same,clearance,"[14]; mouse, plasma, iv, 10 mg/kg",6.87 mL/min/kg
same,half-life,"[14]; mouse, plasma, iv, 10 mg/kg",> 20 h
same,half-life,"[14]; mouse, plasma, po, 10 mg/kg",> 20 h
same,"effect on translation (protein synthesis, L-[4,5-3H]-leucine incorporation)",[15],did not significantly affect
same,MIC,S. aureus NRS120,8 µg/mL
same,inhibition of in vitro transcription,T7 transcription,did not show inhibition
same,sensitization on attenuation of PBP1 expression,[2],sensitized the strain
C[C@@H](O)[C@H]1C(=O)N2C(C(=O)O)=C(SCCN=CN)C[C@H]12 [imipenem],sensitization on attenuation of PBP2a expression,[1],sensitized the strain
same,sensitization on attenuation of PBP1 expression,[2],sensitized the strain
CC(=O)NC[C@H]1CN(c2ccc(N3CCOCC3)c(F)c2)C(=O)O1 [linezolid],MIC,S. aureus VRS1,2 µg/mL
same,MIC,S. aureus NRS100,2 µg/mL
same,MIC,S. aureus VRS2,2 µg/mL
same,MIC,[10],1 µg/mL
same,MIC,S. aureus NRS128,1 µg/mL
same,MIC,S. aureus NRS123,2 µg/mL
same,MIC,S. aureus NRS119,32 µg/mL
same,MIC,S. aureus NRS70,1 µg/mL
same,MIC,S. aureus ATCC 29213; [17],4 µg/mL
same,MIC,S. aureus NRS120,32 µg/mL
"C[C@@H](O)[C@H]1C(=O)N2C(C(=O)O)=C(S[C@@H]3CN[C@H](C(=O)N(C)C)C3)[C@H](C)[C@H]12 [meropenem, reference compound]","inhibition of cell-wall biosynthesis (D-[2,3-3H]-alanine incorporation)",[4]; [16],64 ± 2%
Cc1onc(-c2ccccc2)c1C(=O)N[C@@H]1C(=O)N2[C@@H]1SC(C)(C)[C@@H]2C(=O)O [oxacillin],MIC,S. aureus VRS1,512 µg/mL
same,MIC,S. aureus NRS100,512 µg/mL
same,MIC,S. aureus VRS2,256 µg/mL
same,MIC,[10],128 µg/mL
same,MIC,S. aureus NRS128,0.5 µg/mL
same,MIC,S. aureus NRS123,32 µg/mL
same,MIC,S. aureus NRS119,512 µg/mL
same,MIC,S. aureus NRS70,32 µg/mL
same,MIC,S. aureus ATCC 29213; [17],0.25 µg/mL
same,MIC,S. aureus NRS120,512 µg/mL
CN[C@H](CC(C)C)C(=O)N[C@H]1C(=O)N[C@@H](CC(N)=O)C(=O)N[C@H]2C(=O)N[C@H]3C(=O)N[C@H](C(=O)N[C@H](C(=O)O)c4cc(O)cc(O)c4-c4cc3ccc4O)[C@H](O)c3ccc(c(Cl)c3)Oc3cc2cc(c3O[C@@H]2O[C@H](CO)[C@@H](O)[C@H](O)[C@H]2O[C@H]2C[C@](C)(N)[C@H](O)[C@H](C)O2)Oc2ccc(cc2Cl)[C@H]1O [vancomycin],MIC,S. aureus VRS1,512 µg/mL
same,MIC,S. aureus NRS100,2 µg/mL
same,MIC,S. aureus VRS2,64 µg/mL
same,MIC,[10],16 µg/mL
same,MIC,S. aureus NRS128,1 µg/mL
same,MIC,S. aureus NRS123,1 µg/mL
same,MIC,S. aureus NRS119,2 µg/mL
same,MIC,S. aureus NRS70,1 µg/mL
same,MIC,S. aureus ATCC 29213; [17],1 µg/mL
same,MIC,S. aureus NRS120,2 µg/mL
